Experimental data taken from ChEMBL document CHEMBL4251542, “Discovery of cyclopropyl chromane-derived pyridopyrazine-1,6-dione γ-secretase modulators with robust central efficacy” (Medchemcomm, 2017).

Tests used:
[1] = Apparent intrinsic clearance in human liver microsomes; assay type: ADME, microsome; details: read-out: CLH
MDR1 (P-gp), human = experiment: in vitro; details: dog, MDCK-MDR1;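 also: transwell permeability assay, efflux ratio of apparent permeability, compound tested at 2 µM over 5 h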
Gamma-secretase = experiment: Modulation of gamma-secretase (unknown origin) expressed in CHO cells co-expressing human wild type APP assessed as reduction in amyloid beta 42 levels after 24 hrs by ELISA; assay type: cell-based
[2] = Ratio of IC50 for decrease in contractility of Wistar rat langendorff isolated heart model to fCmax in Sprague-Dawley rat at 100 mg/kg administered via oral gavage; assay type: organism-based; details: in vivo
[3] = Total Cmax in Sprague-Dawley rat at 100 mg/kg administered via oral gavage measured at 1 to 24 hrs post dose; assay type: ADME, organism-based; parameters: dose 100 mg/kg, route oral; details: in vivo
How it was run: (§1)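 Single escalating oral gavage doses given to Sprague-Dawley rats, 3/sex/dose. Suspension in 0.5% methylcellulose with 0.1% Polysorbate 80, dosed at 10 mL/kg. […] Clinical signs also monitored.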

[4] = Cardiotoxicity in Wistar rat langendorff isolated heart model assessed as decrease in perfusion pressure perfused for 5 mins measured for 1 min; assay type: toxicity, tissue-based
Rattus norvegicus [5] = experiment: Unbound Cmax in Sprague-Dawley rat at 100 mg/kg administered via oral gavage measured at 1 to 24 hrs post dose; assay type: ADME, organism-based; details: in vivo; how it was run: as §1
Rattus norvegicus [6] = experiment: Toxicity in Sprague-Dawley rat assessed as lethality at 100 mg/kg administered via oral gavage; assay type: organism-based; details: in vivo
How it was run: (§2)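 Single escalating oral gavage doses given to Sprague-Dawley rats, 3 per sex per dose. Suspension in 0.5% methylcellulose with 0.1% Polysorbate 80, dosed at 10 mL/kg. Clinical signs watched continuously for the first several hours and/or intermittently through the dosing day. Plasma drug levels sampled at 1, 4, 8 and 24 h post-dose. Lethality scored per group of 6.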

[7] = Cardiotoxicity in Wistar rat langendorff isolated heart model assessed as decrease in contractility perfused for 5 mins measured for 1 min; assay type: toxicity, tissue-based
[8] = Cardiotoxicity in Wistar rat langendorff isolated heart model assessed as decrease in left ventricle pressure perfused for 5 mins measured for 1 min; assay type: toxicity, tissue-based
[9] = Clearance in rat at 1 mg/kg, iv; assay type: ADME, organism-based; details: in vivo
Rattus norvegicus [10] = experiment: Reduction of amyloid beta 42 levels in Sprague-Dawley rat at 10 mg/kg, po measured at 4 hrs by DELFIA analysis relative to control; assay type: functional; parameters: scale not given: the % may be the effect or the level left
How it was run: (§3)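 Male Sprague-Dawley rats (254-326 g) dosed orally with vehicle or 10 or 40 mg/kg. Brains taken at 1, 4, 8, 11, 16 and 20 h post-dose, 4 rats per group. Homogenized in 0.4% DEA/50 mM NaCl, held overnight at 4 °C, spun at 135,000xg for 1 h. Supernatant cleaned by solid-phase extraction and concentrated; Aβ42 read by DELFIA as % change vs vehicle.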

Rattus norvegicus [11] = experiment: Toxicity in Sprague-Dawley rat assessed as lethality at 300 mg/kg administered via oral gavage; assay type: organism-based; details: in vivo
[12] = Fraction unbound in rat brain; assay type: ADME, tissue-based
[13] = Ratio of drug level in brain to plasma in rat at 5 mg/kg, sc measured at 1 to 7 hrs; assay type: ADME, organism-based; details: brain and plasma, read-out: BPR
[14] = Fraction unbound in rat plasma; assay type: ADME, cell-free
[15] = Total Cmax in Sprague-Dawley rat at 300 mg/kg administered via oral gavage measured at 1 to 24 hrs post dose; assay type: ADME, organism-based; parameters: dose 300 mg/kg, route oral; details: in vivo
Rattus norvegicus [16] = experiment: Reduction of amyloid beta 42 levels in Sprague-Dawley rat at 40 mg/kg, po measured at 4 hrs by DELFIA analysis relative to control; assay type: functional; parameters: scale not given: the % may be the effect or the level left; how it was run: as §3
[17] = Unbound brain concentration in Sprague-Dawley rat at 40 mg/kg, po; assay type: ADME, organism-based; details: in vivo
[18] = Oral bioavailability in rat at 5 mg/kg; assay type: ADME, organism-based; details: in vivo
[19] = Unbound brain concentration in Sprague-Dawley rat at 10 mg/kg, po; assay type: ADME, organism-based; details: in vivo
Rattus norvegicus [20] = experiment: Unbound Cmax in Sprague-Dawley rat at 300 mg/kg administered via oral gavage measured at 1 to 24 hrs post dose; assay type: ADME, organism-based; details: in vivo
[21] = Half life in rat at 1 mg/kg, iv; assay type: ADME, organism-based; details: in vivo
Rattus norvegicus [22] = experiment: Reduction of amyloid beta 42 levels in Sprague-Dawley rat at unbound brain concentration administered 10 mg/kg, po by DELFIA analysis relative to control; assay type: functional
Rattus norvegicus [23] = experiment: Toxicity in Sprague-Dawley rat assessed as lethality at 30 mg/kg administered via oral gavage; assay type: organism-based; details: in vivo; how it was run: as §2
[24] = Total Cmax in Sprague-Dawley rat at 30 mg/kg administered via oral gavage measured at 1 to 24 hrs post dose; assay type: ADME, organism-based; parameters: dose 30 mg/kg, route oral; details: in vivo; how it was run: as §1
[25] = Ratio of IC50 for decrease in contractility of Wistar rat langendorff isolated heart model to fCmax in Sprague-Dawley rat at 30 mg/kg administered via oral gavage; assay type: organism-based; details: in vivo
Rattus norvegicus [26] = experiment: Unbound Cmax in Sprague-Dawley rat at 30 mg/kg administered via oral gavage measured at 1 to 24 hrs post dose; assay type: ADME, organism-based; details: in vivo; how it was run: as §1

SMILES	microsomal CLint [1] [µL/min/mg]	efflux ratio at 5 h, 2 µM (MDR1 (P-gp), human)	IC50 (Gamma-secretase) [nM]	further results
Cc1cn(-c2ccc3n(c2=O)CCN(C[C@@]24C[C@@H]2COc2ccc(Cl)cc24)C3=O)cn1	43.9	1.8	63	–
Cc1cn(-c2ccc3n(c2=O)CCN([C@@H](C)C2=CC(C)(C)Oc4ccc(OC(F)(F)F)cc42)C3=O)cn1	25.7	1.9	6	Ratio [2]: 4; Cmax [3]: 17.7 µM; EC50 at 5 min [4]: 1370 nM; fCmax (Rattus norvegicus [5]): 620 nM; Activity (Rattus norvegicus [6]): Toxic; IC50 at 5 min [7]: 2480 nM; IC50 at 5 min [8]: 1620 nM
Cc1cn(-c2ccc3n(c2=O)CCN(C[C@@]24C[C@@H]2COc2ccc(C(F)(F)F)cc24)C3=O)cn1	37.9	2.4	5.6	–
Cc1cn(-c2ccc3n(c2=O)CCN(CC2=CC(C)(C)Oc4ccc(Cl)cc42)C3=O)cn1	–	1.9	53	–
Cc1cn(-c2ccc3n(c2=O)CCN(C[C@@]24C[C@@H]2COc2cc(C(F)(F)F)ccc24)C3=O)cn1	14.6	1.7	52	–
Cc1cn(-c2ccc3n(c2=O)CCN(C[C@@]24C[C@@H]2C(C)(C)Oc2ccc(C(F)(F)F)cc24)C3=O)cn1	34.5	–	–	clearance [9]: 26.4 mL/min/kg; EC50 at 5 min [4]: > 30000 nM; Activity (Rattus norvegicus [10]): 40%; Activity (Rattus norvegicus [11]): Non-Toxic; fraction unbound [12]: 0.0054; Kp [13]: 0.76; fraction unbound [14]: 0.018; Cmax [15]: 90.4 µM; Activity (Rattus norvegicus [16]): 62%; Drug uptake(free) [17]: 67 nM; bioavailability [18]: 67%; IC50 at 5 min [7]: > 30000 nM; Drug uptake(free) [19]: 11 nM; fCmax (Rattus norvegicus [20]): 1620 nM; IC50 at 5 min [8]: > 30000 nM; half-life [21]: 1.6 h; %max (Rattus norvegicus [22]): 40%
COc1ccc2c(c1)[C@]1(CN3CCn4c(ccc(-n5cnc(C)c5)c4=O)C3=O)C[C@@H]1CO2	33.7	2.2	181	–
Cc1cn(-c2ccc3n(c2=O)CCN([C@H](C)C2=CC(C)(C)Oc4ccc(C(F)(F)F)cc42)C3=O)cn1	242	1.8	801	–
Cc1cn(-c2ccc3n(c2=O)CCN(CC2CCOc4ccc(C(F)(F)F)cc42)C3=O)cn1 (stereo unspecified)	37.6	1.9	322	–
Cc1cn(-c2ccc3n(c2=O)CCN([C@@H](C)C2=CC(C)(C)Oc4ccc(C(F)(F)F)cc42)C3=O)cn1	14.3	1.9	4.9	EC50 at 5 min [4]: 576 nM; Activity (Rattus norvegicus [23]): Toxic; Cmax [24]: 5.84 µM; IC50 at 5 min [7]: 1360 nM; Ratio [25]: 6.6; fCmax (Rattus norvegicus [26]): 205 nM; IC50 at 5 min [8]: 1030 nM
Cc1cn(-c2ccc3n(c2=O)CCN(CC2=CCOc4ccc(C(F)(F)F)cc42)C3=O)cn1	108	1.7	30	–
Cc1cn(-c2ccc3n(c2=O)CCN(C[C@]24C[C@H]2COc2ccc(C(F)(F)F)cc24)C3=O)cn1	70.5	1.9	129	–
Cc1cn(-c2ccc3n(c2=O)CCN(C[C@@]24C[C@@H]2C(C)(C)Oc2ccc(OC(F)(F)F)cc24)C3=O)cn1	42.4	2.1	5.1	EC50 at 5 min [4]: > 30000 nM; Activity (Rattus norvegicus [11]): Non-Toxic; Cmax [15]: 60.9 µM; IC50 at 5 min [7]: > 30000 nM; fCmax (Rattus norvegicus [20]): 670 nM; IC50 at 5 min [8]: > 30000 nM
Cc1cn(-c2ccc3n(c2=O)CCN(CC2=CC(C)(C)Oc4ccc(C(F)(F)F)cc42)C3=O)cn1	47.8	2	13	–
